Series [1] deals with T1, 3-hydroxy-3-methylglutaryl-coenzyme A reductase (Homo sapiens) (UniProt P04035).
T1 sequence (whole entry): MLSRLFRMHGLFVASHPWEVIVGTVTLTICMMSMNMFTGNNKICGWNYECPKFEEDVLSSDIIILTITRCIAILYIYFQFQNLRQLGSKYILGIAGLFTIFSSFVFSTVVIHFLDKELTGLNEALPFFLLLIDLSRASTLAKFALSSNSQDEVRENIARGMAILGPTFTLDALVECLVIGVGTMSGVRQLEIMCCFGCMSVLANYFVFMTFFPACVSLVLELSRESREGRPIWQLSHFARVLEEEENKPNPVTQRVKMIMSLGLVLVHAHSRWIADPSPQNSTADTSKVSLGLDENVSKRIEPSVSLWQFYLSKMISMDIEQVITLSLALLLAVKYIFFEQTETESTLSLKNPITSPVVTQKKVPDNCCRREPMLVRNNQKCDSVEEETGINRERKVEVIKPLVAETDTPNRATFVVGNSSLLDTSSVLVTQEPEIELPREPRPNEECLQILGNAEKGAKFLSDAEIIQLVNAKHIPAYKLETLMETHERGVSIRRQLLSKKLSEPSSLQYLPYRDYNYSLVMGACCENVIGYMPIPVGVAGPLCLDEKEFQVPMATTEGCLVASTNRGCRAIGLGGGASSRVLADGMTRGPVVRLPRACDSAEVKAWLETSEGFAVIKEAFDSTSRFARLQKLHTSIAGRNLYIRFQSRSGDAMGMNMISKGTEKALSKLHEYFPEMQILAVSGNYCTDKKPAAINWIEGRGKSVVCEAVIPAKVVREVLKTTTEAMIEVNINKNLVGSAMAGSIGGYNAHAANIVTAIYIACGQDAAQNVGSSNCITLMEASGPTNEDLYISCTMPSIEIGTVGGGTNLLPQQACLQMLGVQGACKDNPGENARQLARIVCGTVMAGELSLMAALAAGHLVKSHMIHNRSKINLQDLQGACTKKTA
Briefly: Inhibition of human HMG-CoA reductase catalytic domain at 1 uM using HMG-CoA as substrate measured every 20 secs for 10 mins relative to control. Summed up: (§1)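 Cell-free kit assay: human HMGR catalytic domain added to buffer with NADPH and HMG-CoA to start the reaction at 37 °C. NADPH oxidation followed as A340 every 20 s for 10 min. Results expressed as percent inhibition of untreated control, n = 3.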

Series [2] concerns the target T1, 3-hydroxy-3-methylglutaryl-coenzyme A reductase (Homo sapiens). Kind of series: Inhibition of human HMG-CoA reductase catalytic domain at 200 uM using HMG-CoA as substrate measured every 20 secs for 10 mins relative to control. Summed up:
as §1

For series [3], the system named is Caco-2. Briefly: Antioxidant activity in human Caco2 cells assessed as decrease in reactive oxygen species level after 24 hrs by DCFH-DA dye-based fluorescence assay. It is filed as functional, cell-based. A digest of the protocol: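 Caco-2 cells (ATCC, passages 2–22, DMEM/F-12 with 10% FBS) were exposed 24 h at 12.5–100 µM. They were then loaded with 10 µM DCFH-DA for 1 h at 37 °C in the dark and incubated 30 min without H2O2. Fluorescence was read at ex 495/em 527 nm. Means ± S.E.M., n = 3, vs untreated control cells.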

Series [4] has as its system Caco-2. Briefly: Cytotoxicity against human Caco2 cells assessed as decrease in cell viability at 12.5 to 100 uM after 24 hrs by MTT assay. In kind it is cell-based. As to conditions: caco-2, 24 h. A digest of the protocol:
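Caco-2 cells (ATCC, passages 2–22, DMEM/F-12 with 10% FBS) were plated at 2.5 × 10^4 cells/well for 24 h, then exposed to 12.5, 25, 50, 75 and 100 µM for 24 h. After washing, cells got 5 mg/mL MTT for 4 h, crystals were dissolved in DMSO and A570 read. Viability is % of control, means ± S.E.M., n = 5.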
(Formazan colour is commonly taken as a measure of viable cells.)

A further series deals with Vero. Briefly: Cytotoxicity against African green monkey Vero cells by GFP-based assay. As to conditions: Chlorocebus sabaeus. In kind it is cell-based. Summed up: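 Vero cell assay run in triplicate following a previously published method, with ellipticine as reference drug; IC50 reported.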
Series [5] relates to Caco-2. Briefly: Antioxidant activity in human Caco2 cells assessed as decrease in H2O2-induced reactive oxygen species level after 24 hrs by DCFH-DA dye-based fluorescence assay. It is filed as functional, cell-based. A digest of the protocol:
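Caco-2 cells (ATCC, passages 2–22, DMEM/F-12 with 10% FBS) were treated 24 h at 12.5–100 µM. They were loaded with 10 µM DCFH-DA for 1 h at 37 °C in the dark, then exposed to 0.5 mM H2O2 for 30 min and washed twice. Fluorescence was read at ex 495/em 527 nm. Means ± S.E.M., n = 3, vs H2O2-exposed control cells.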

The target in series [6] is Cystic fibrosis transmembrane conductance regulator (Homo sapiens, UniProt P13569). Briefly: Inhibition of CFTR-mediated forskolin-induced chloride secretion in human T84 cells after 15 mins by short-circuit current analysis. In kind it is cell-based. A digest of the protocol:
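T84 monolayers grown on 1 cm² porous inserts (500,000 cells/insert) until TEER > 1000 Ω·cm², then mounted in Ussing chambers. Symmetrical Krebs solution (pH 7.3, 10 mM glucose) was gassed with 95% O2/5% CO2 at 37 °C. Chloride secretion was stimulated with 20 µM forskolin, then compound added apically at varied concentrations. Short-circuit current recorded; IC50 from Hill equation.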

pIC50: −log10 of the molar value. Activity calls are given as the source filed them. The rule behind the calls is not given here.

The text below walks through data of ChEMBL document CHEMBL4229502, “Asperidines A-C, pyrrolidine and piperidine derivatives from the soil-derived fungus Aspergillus sclerotiorum PSU-RSPG178” (Bioorg Med Chem, 2018).

As usually defined, the inhibition is how much of the control response was suppressed. The term pIC50 denotes the negative decadic logarithm of the IC50, by convention in mol/L.

For the compound `CC[C@H](C)C(=O)O[C@H]1C[C@H](O)C=C2C=C[C@H](C)[C@H](CC[C@@H](O)C[C@@H](O)CC(=O)O)[C@H]21`, the inhibition in series [1] stood at 86%.

For the compound `CCCCCCCC[C@@H]1CC[C@H](O)[C@H](Cc2ccccc2)N1C`, the values for the inhibition in series [2] and in series [6] were 29% and “Dose-dependent effect”, respectively. For the same compound, the values for the Activity result with Caco-2 [3], with Caco-2 [4] and with Caco-2 [5] were “Dose-dependent effect”, “Non-Toxic” and “Dose-dependent effect”, respectively. The compound also showed a pIC50 with Vero of 4.29.

Take `CCCCCCCCC[C@@H]1C[C@H](O)[C@H]2C[N@]1O[C@@H]2c1ccccc1`: the inhibition result in series [2] is “inactive”. The Activity result in the series with Caco-2 [3] was “Dose-dependent effect”; with Caco-2 [4], “Non-Toxic”; in the series on Vero, “Non-Toxic”; with Caco-2 [5] it was “Dose-dependent effect”. In series [6], this compound showed a pIC50 of 4.23.

For `Cc1c2ccncc2c(C)c2c1[nH]c1ccccc12` [ELLIPTECINE], the pIC50 in the series on Vero was 5.39.
